# Laboratory results published in ChEMBL document CHEMBL1147432, “Rational design of azepane-glycoside antibiotics targeting the bacterial ribosome” (Bioorg Med Chem Lett, 2004).
# pIC50: −log10 of the molar value.
# Target: Nucleic Acid
# Assay: Compound was tested for binding to the bacterial decoding-site RNA target using an RNA fluorescence assay
# Type: nucleic-acid assay
# How it was run: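 Fluorescence assay on a model decoding-site oligonucleotide, reporting ligand-induced flipping out of adenines A1492 and A1493; binding curve averaged from two titrations and fitted to a single-site model to give IC50.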
row,pIC50,Compound
1,< 3.60,CN1CC[C@H](N)[C@@H](O[C@H]2O[C@H](CN)[C@@H](O)[C@H](O)[C@H]2N)C[C@@H]1CO
2,< 3.60,NC[C@H]1O[C@H](O[C@H]2CCN[C@@H](CO)C[C@@H]2N)[C@H](N)[C@@H](O)[C@@H]1O
3,< 3.60,NC[C@H]1O[C@H](O[C@H]2CCN[C@H](CO)C[C@@H]2N)[C@H](N)[C@@H](O)[C@@H]1O
4,< 3.60,NC[C@H]1O[C@H](O[C@H]2C[C@H](CCl)NCC[C@@H]2N)[C@H](N)[C@@H](O)[C@@H]1O
5,< 3.60,N[C@H]1[C@@H](O[C@H]2C[C@H](CO)NCC[C@@H]2N)O[C@H](CO)[C@@H](O)[C@@H]1O
6,< 3.60,NC[C@H]1O[C@H](O[C@@H]2CCN[C@@H](CO)C[C@H]2N)[C@H](N)[C@@H](O)[C@@H]1O
7,4.92,NC[C@H]1O[C@H](O[C@@H]2C[C@H](CO)NCC[C@H]2N)[C@H](N)[C@@H](O)[C@@H]1O
8,4.96,NC[C@H]1O[C@H](O[C@H]2C[C@H](CO)NCC[C@@H]2N)[C@H](N)[C@@H](O)[C@@H]1O
9,< 3.60,NC[C@H]1O[C@H](O[C@H]2C[C@H](CO)NCC[C@@H]2N)[C@H](N)[C@@H](OCc2ccccc2)[C@@H]1OCc1ccccc1
10,< 3.60,NC[C@H]1C[C@H](O[C@H]2O[C@H](CN)[C@@H](O)[C@H](O)[C@H]2N)[C@@H](N)CCN1
11,< 3.60,NC[C@H]1O[C@H](O[C@@H]2CCN[C@H](CO)C[C@H]2N)[C@H](N)[C@@H](O)[C@@H]1O
12,< 3.60,NC[C@H]1O[C@H](O[C@H]2C[C@@H]3COC(=O)N3CC[C@@H]2N)[C@H](N)[C@@H](O)[C@@H]1O
13,4.10,NC[C@H]1O[C@H](O[C@@H]2C[C@@H](CO)NCC[C@H]2N)[C@H](N)[C@@H](O)[C@@H]1O

# Test system: not listed separately
# Assay: Cytotoxic concentration against proliferation of eukaryotic cells
# Type: functional
row,Compound,CC50 [µM]
1,NC[C@H]1O[C@H](O[C@@H]2C[C@H](CO)NCC[C@H]2N)[C@H](N)[C@@H](O)[C@@H]1O,> 320
2,NC[C@H]1O[C@H](O[C@H]2C[C@H](CO)NCC[C@@H]2N)[C@H](N)[C@@H](O)[C@@H]1O,> 320

# Test system: Staphylococcus aureus
# Assay: Antibacterial activity against Staphylococcus aureus (ATCC-25923)
# Type: functional
row,MIC [µg/mL],Compound
1,> 64,CN1CC[C@H](N)[C@@H](O[C@H]2O[C@H](CN)[C@@H](O)[C@H](O)[C@H]2N)C[C@@H]1CO
2,> 64,NC[C@H]1O[C@H](O[C@H]2CCN[C@@H](CO)C[C@@H]2N)[C@H](N)[C@@H](O)[C@@H]1O
3,> 64,NC[C@H]1O[C@H](O[C@H]2CCN[C@H](CO)C[C@@H]2N)[C@H](N)[C@@H](O)[C@@H]1O
4,> 64,NC[C@H]1O[C@H](O[C@H]2C[C@H](CCl)NCC[C@@H]2N)[C@H](N)[C@@H](O)[C@@H]1O
5,> 64,N[C@H]1[C@@H](O[C@H]2C[C@H](CO)NCC[C@@H]2N)O[C@H](CO)[C@@H](O)[C@@H]1O
6,> 64,NC[C@H]1O[C@H](O[C@@H]2CCN[C@@H](CO)C[C@H]2N)[C@H](N)[C@@H](O)[C@@H]1O
7,32,NC[C@H]1O[C@H](O[C@@H]2C[C@H](CO)NCC[C@H]2N)[C@H](N)[C@@H](O)[C@@H]1O
8,64,NC[C@H]1O[C@H](O[C@H]2C[C@H](CO)NCC[C@@H]2N)[C@H](N)[C@@H](O)[C@@H]1O
9,> 64,NC[C@H]1O[C@H](O[C@H]2C[C@H](CO)NCC[C@@H]2N)[C@H](N)[C@@H](OCc2ccccc2)[C@@H]1OCc1ccccc1
10,> 64,NC[C@H]1C[C@H](O[C@H]2O[C@H](CN)[C@@H](O)[C@H](O)[C@H]2N)[C@@H](N)CCN1
11,> 64,NC[C@H]1O[C@H](O[C@@H]2CCN[C@H](CO)C[C@H]2N)[C@H](N)[C@@H](O)[C@@H]1O
12,> 64,NC[C@H]1O[C@H](O[C@H]2C[C@@H]3COC(=O)N3CC[C@@H]2N)[C@H](N)[C@@H](O)[C@@H]1O
13,> 64,NC[C@H]1O[C@H](O[C@@H]2C[C@@H](CO)NCC[C@H]2N)[C@H](N)[C@@H](O)[C@@H]1O

# Test system: Staphylococcus aureus
# Assay: Compound was tested for bacterial translation inhibition (in vitro) using transcription-translation assay
# Type: functional
# How it was run: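 Coupled in vitro transcription–translation assay; IC50 from dose–response curves averaged over six independent experiments, error bars ±1σ.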
row,pIC50,Compound
1,4.12,CN1CC[C@H](N)[C@@H](O[C@H]2O[C@H](CN)[C@@H](O)[C@H](O)[C@H]2N)C[C@@H]1CO
2,3.43,NC[C@H]1O[C@H](O[C@H]2CCN[C@@H](CO)C[C@@H]2N)[C@H](N)[C@@H](O)[C@@H]1O
3,4.41,NC[C@H]1O[C@H](O[C@H]2CCN[C@H](CO)C[C@@H]2N)[C@H](N)[C@@H](O)[C@@H]1O
4,4.09,NC[C@H]1O[C@H](O[C@H]2C[C@H](CCl)NCC[C@@H]2N)[C@H](N)[C@@H](O)[C@@H]1O
5,3.96,N[C@H]1[C@@H](O[C@H]2C[C@H](CO)NCC[C@@H]2N)O[C@H](CO)[C@@H](O)[C@@H]1O
6,3.64,NC[C@H]1O[C@H](O[C@@H]2CCN[C@@H](CO)C[C@H]2N)[C@H](N)[C@@H](O)[C@@H]1O
7,5.19,NC[C@H]1O[C@H](O[C@@H]2C[C@H](CO)NCC[C@H]2N)[C@H](N)[C@@H](O)[C@@H]1O
8,5.24,NC[C@H]1O[C@H](O[C@H]2C[C@H](CO)NCC[C@@H]2N)[C@H](N)[C@@H](O)[C@@H]1O
9,< 3.00,NC[C@H]1O[C@H](O[C@H]2C[C@H](CO)NCC[C@@H]2N)[C@H](N)[C@@H](OCc2ccccc2)[C@@H]1OCc1ccccc1
10,3.77,NC[C@H]1C[C@H](O[C@H]2O[C@H](CN)[C@@H](O)[C@H](O)[C@H]2N)[C@@H](N)CCN1
11,4.33,NC[C@H]1O[C@H](O[C@@H]2CCN[C@H](CO)C[C@H]2N)[C@H](N)[C@@H](O)[C@@H]1O
12,< 3.00,NC[C@H]1O[C@H](O[C@H]2C[C@@H]3COC(=O)N3CC[C@@H]2N)[C@H](N)[C@@H](O)[C@@H]1O
13,3.74,NC[C@H]1O[C@H](O[C@@H]2C[C@@H](CO)NCC[C@H]2N)[C@H](N)[C@@H](O)[C@@H]1O

# Test system: Escherichia coli
# Assay: Antibacterial activity against Escherichia coli (Strain ATCC 25922)
# Type: functional
row,MIC [µg/mL],Compound
1,> 64,CN1CC[C@H](N)[C@@H](O[C@H]2O[C@H](CN)[C@@H](O)[C@H](O)[C@H]2N)C[C@@H]1CO
2,> 64,NC[C@H]1O[C@H](O[C@H]2CCN[C@@H](CO)C[C@@H]2N)[C@H](N)[C@@H](O)[C@@H]1O
3,> 64,NC[C@H]1O[C@H](O[C@H]2CCN[C@H](CO)C[C@@H]2N)[C@H](N)[C@@H](O)[C@@H]1O
4,> 64,NC[C@H]1O[C@H](O[C@H]2C[C@H](CCl)NCC[C@@H]2N)[C@H](N)[C@@H](O)[C@@H]1O
5,> 64,N[C@H]1[C@@H](O[C@H]2C[C@H](CO)NCC[C@@H]2N)O[C@H](CO)[C@@H](O)[C@@H]1O
6,> 64,NC[C@H]1O[C@H](O[C@@H]2CCN[C@@H](CO)C[C@H]2N)[C@H](N)[C@@H](O)[C@@H]1O
7,> 64,NC[C@H]1O[C@H](O[C@@H]2C[C@H](CO)NCC[C@H]2N)[C@H](N)[C@@H](O)[C@@H]1O
8,> 64,NC[C@H]1O[C@H](O[C@H]2C[C@H](CO)NCC[C@@H]2N)[C@H](N)[C@@H](O)[C@@H]1O
9,> 64,NC[C@H]1O[C@H](O[C@H]2C[C@H](CO)NCC[C@@H]2N)[C@H](N)[C@@H](OCc2ccccc2)[C@@H]1OCc1ccccc1
10,> 64,NC[C@H]1C[C@H](O[C@H]2O[C@H](CN)[C@@H](O)[C@H](O)[C@H]2N)[C@@H](N)CCN1
11,> 64,NC[C@H]1O[C@H](O[C@@H]2CCN[C@H](CO)C[C@H]2N)[C@H](N)[C@@H](O)[C@@H]1O
12,> 64,NC[C@H]1O[C@H](O[C@H]2C[C@@H]3COC(=O)N3CC[C@@H]2N)[C@H](N)[C@@H](O)[C@@H]1O
13,> 64,NC[C@H]1O[C@H](O[C@@H]2C[C@@H](CO)NCC[C@H]2N)[C@H](N)[C@@H](O)[C@@H]1O
